High-throughput results: PubChem, several laboratories
GRK2 aptamer HTS = inhibitors of human GRK2 displacing RNA aptamer | P25098 | bead flow cytometry, FAM-aptamer displacement from GRK2 | inhibition of aptamer binding, % at 10 µM | 330,000 compounds, 0.59% hits;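 active = inhibition of aptamer binding above 40%, roughly 3 SD of noise, on plates passing a quality check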;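 note: median bead fluorescence of bound FAM aptamer so fluorescent compounds give negative values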
SUMO1 PPI mod = SUMO1-SIM interaction modulation; P63165; AID 602429; SUMO1 binding to a labelled peptide, TR-FRET, 1 h; 360,000 compounds, 0.33% hits; inhibition, % at 20 µM; in the data active = inhibition above about 37%
Target sequence (P63165 whole entry, looked up): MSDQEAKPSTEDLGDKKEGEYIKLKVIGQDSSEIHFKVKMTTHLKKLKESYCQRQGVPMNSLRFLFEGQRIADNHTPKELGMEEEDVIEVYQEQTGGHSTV
LMPTP block = blocks human LMPTP phosphatase; P24666; recombinant LMPTP-A, OMFP fluorogenic substrate, fluorescence intensity; inhibition, % at 20 µM; 360,000 compounds, 0.22% hits; AID 651560;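 active = compounds that cut the enzyme signal by at least half of the control window in the single-dose screen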;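 note: plate controls were DMSO wells with enzyme plus substrate for no effect and substrate without enzyme for full effect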
Target sequence (P24666 whole entry, looked up): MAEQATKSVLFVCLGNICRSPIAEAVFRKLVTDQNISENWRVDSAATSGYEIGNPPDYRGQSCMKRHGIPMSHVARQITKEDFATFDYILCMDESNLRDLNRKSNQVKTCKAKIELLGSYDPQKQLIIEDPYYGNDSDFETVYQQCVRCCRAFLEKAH
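Buffer or medium: Bis-Tris pH 6.0, DTT, detergent; Assay system: LMPTP-A enzyme; Quantity: 0.625 nM enzyme; Detection: endpoint fluorescence intensity; Times: 50 min dark incubation at room temperature; Controls: substrate-only low control, DMSO enzyme-plus-substrate high control; Doses: single 20 µM dose; Read-out: percent inhibition versus substrate-only and uninhibited controls; Reagent: 400 µM OMFP.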
DNMT1 inh = DNMT1 (human) enzyme inhibition | P26358 | DNMT1 molecular beacon, Hinp1I cleavage, fluorescence | inhibition (reported as % activation of signal), % at 10 µM | 360,000 compounds, 0.83% hits; in the data active = inhibition above about 50%
Scp1 inh = Scp-1 (human) phosphatase inhibition; Recombinant Scp1, phosphopeptide, malachite green phosphate absorbance; inhibition, % at 20 µM; 340,000 compounds, 0.88% hits; AID 493091;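 active = inhibition above about 50% at 20 µM, limit read from the data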;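 note: plate controls were DMSO wells with enzyme for no effect and wells lacking enzyme for full effect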
Target sequence (Q9GZU7 76-261 limits assumed): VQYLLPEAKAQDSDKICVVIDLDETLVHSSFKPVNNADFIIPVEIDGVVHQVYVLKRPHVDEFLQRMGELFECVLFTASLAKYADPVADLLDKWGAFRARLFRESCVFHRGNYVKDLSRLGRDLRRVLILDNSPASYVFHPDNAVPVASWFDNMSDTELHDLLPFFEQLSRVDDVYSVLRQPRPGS
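Test system: SCP-1 catalytic domain; Buffer or medium: Acidic Tris acetate buffer with magnesium and detergent; Also added: Phosphorylated 17-residue peptide substrate; Compound: single 20 µM dose, 1% DMSO; Schedule: enzyme reaction 45 min at room temperature, colour 5 min, stabilisation 30 min; Signal: Phosphate-binding colour reagent, absorbance read at 630 nm.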
STEP block = STEP (human) phosphatase inhibition | 360,000 compounds, 0.25% hits | inhibition, % at 20 µM | recombinant STEP, OMFP fluorogenic substrate, fluorescence | P54829;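 active = inhibition at 20 µM, scaled per plate between control wells, above about 37%, limit read from the data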;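 note: 0% = DMSO with enzyme and substrate and 100% = substrate only without enzyme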
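Assay system: isolated STEP enzyme / Timing: 20 min at room temperature, dark / Doses: 20 µM, 1% DMSO / Technique: fluorescence intensity, excitation 480 nm, emission 540 nm / Reagent: fluorogenic phosphatase substrate OMFP at 25 µM final / Measure: percent inhibition scaled to no-enzyme and uninhibited-enzyme controls, plate-pattern corrected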
GRK2 CP1 = confirmation of human GRK2 inhibitors displacing RNA aptamer; shares compounds with GRK2 aptamer HTS; aptamer displacement, % at 10 µM; bead-bound GRK2, FAM-aptamer displacement, flow cytometry; 2,000 compounds, 4% hits;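 active = aptamer displacement above 40%, near three times the noise of non-fluorescent compounds, on plates passing quality checks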;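 note: negative values mostly reflect intrinsic compound fluorescence rather than true enhancement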
Aptamer quench SP = aptamer fluorescence quenching in GRK2 counter-screen | AID 504580 | fluorescence response (% of DMSO), % at 10 µM | shares compounds with GRK2 aptamer HTS | 2,000 tested, under 10 active | Carboxyfluorescein RNA aptamer on beads, flow cytometry quenching; hits give low values;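 active = compounds that quench the bead-bound fluorescent RNA probe, cutting fluorescence to under half of the solvent control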;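 note: counterscreen run without GRK2 so only probe quenching by compound is measured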
GRK2 confirm 2 = confirmation of human GRK2 inhibitors binding RNA aptamer site; 360 tested, under 10 active; inhibition of aptamer binding, % at 10 µM; shares compounds with GRK2 aptamer HTS; bead-bound GRK2, FAM-aptamer displacement, flow cytometry;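 active = inhibition of aptamer binding above 40%, about triple the noise seen with nonglowing compounds, on plates passing quality control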;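 note: negative values mostly come from compounds that fluoresce themselves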
FAM quench CP2 = quenches fluorescent RNA aptamer, GRK2 hit artifact | 360 tested, under 10 active | carboxyfluorescein RNA aptamer beads, flow cytometry quenching; hits give low values | shares compounds with GRK2 aptamer HTS | AID 588494 | fluorescence response vs DMSO, % at 10 µM;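 active = response vs DMSO under 50%, meaning signal dropped by over half, treated as fluorescence quencher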;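 note: labelled aptamer on streptavidin beads without GRK2 as a quench counter-screen; 100% = bead fluorescence of DMSO wells and lower means quenching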
* marks the source's active call; other numbers are inactive results; nt = no result shown. This is a sample that favours compounds with a hit; in the whole collection about 2.1% have one here.

SMILES	GRK2 aptamer HTS	SUMO1 PPI mod	LMPTP block	DNMT1 inh	Scp1 inh	STEP block	GRK2 CP1	Aptamer quench SP	others
Cc1ccc(C)c(S(=O)(=O)NCc2ccc(C(=O)N3CCCCC3C)cc2)c1 (stereo not given)	52*	3	-1	0	-3	0	2	93
COc1ccc(-c2c(-c3cc(OC)cc(OC)c3)n(C)c3ccc(-c4ccc(OC)nc4)cc23)cc1	2	6	2	3	5	-1	nt	nt
COc1ccc(OCC(=O)Nc2cc(NC(=O)c3ccco3)ccc2OC)cc1	3	2	0	0	-3	-2	nt	nt
CC(=O)C1=C(C)NC(=O)CC1c1ccccc1Cl (stereo not given)	48*	1	-1	0	-3	0	-6	127
COc1cccc(-c2nnc(NC(=O)c3ccc(Cl)s3)o2)c1	52*	6	0	0	-16	2	-2	97
OCCC1CN(Cc2cccc3c2OCO3)CCN1C1CCCCC1 (stereo not given)	99*	1	-1	4	7	-4	1	98
CCCCc1nc2sc3c(c2c(=O)[nH]1)CCC3	58*	1	1	-3	-4	1	-2	99
C=CCN(CC=C)C(=O)c1ccc2nc(Cc3ccc(OC)c(OC)c3)oc2c1	41*	-4	1	-2	0	0	2	100
Cc1ccc(CC2(O)CC(C)N(C)CC2C)c(C)c1 (stereo not given)	56*	1	3	5	-2	-4	-1	104
COc1ccc(CCNC2CC(C)N(C)CC2C)cc1OC (stereo not given)	0	3	-4	0	-6	-4	nt	nt
Cc1ccc(S(=O)(=O)c2c(N)n(CCCN(C)C)c3nc4ccccc4nc23)cc1	1	-9	3	-6	-4	3	nt	nt
COc1ccc(C(CC(=O)c2ccccc2)CC(=O)c2ccccc2)cc1OC	1	3	2	-3	-9	2	nt	nt
CCC(C)(C)NC(=O)CN(Cc1ccccc1)C(=O)CCC(=O)Nc1nccs1	39	0	-1	3	3	-2	nt	nt
O=C(NNC(=O)c1ccc(S(=O)(=O)N2CCCC2)cc1)c1ccc(Br)cc1	nt	3	0	-2	-5	1	nt	nt
CCOc1ccc(-n2ccc(=O)c(C(=O)Nc3ccc(S(=O)(=O)Nc4nccs4)cc3)n2)cc1	0	-6	9	-1	6	-1	nt	nt
COc1ccc(OCCN2CCN(C(=O)c3ccc(OC(F)F)c(OC)c3)CC2)cc1	56*	1	0	-2	-4	1	0	103
CC(C)Oc1cc(F)ccc1-c1cc(C(=O)NCCc2ccncc2)[nH]n1	nt	10	0	-2	nt	-3	nt	nt
Cc1cccc(C)c1NC(=O)COC(=O)CCC(=O)c1cccs1	0	12	-2	-5	-13	0	nt	nt
O=C1C2C(C(=O)N1c1ccccc1)N1CCCN1C2c1ccccc1 (stereo not given)	2	2	2	0	-6	2	nt	nt
CC(=O)Nc1cccc(NC(=O)COC(=O)CO/N=C(\C)c2ccc3c(c2)OCO3)c1	0	-2	0	0	-4	3	nt	nt
Cc1ccc(N(CC(=O)Nc2ccccc2-c2ccccc2)S(=O)(=O)c2ccccc2)c(C)c1	40	3	3	-2	3	4	-3	106
COc1ccc2c(c1)c(=O)oc1cc(OCC(=O)N3CCC(C)CC3)ccc12	47*	7	13	63*	77*	0	1	100
O=C(NCc1ccccn1)c1ccc2c(=O)n(CCc3ccccc3)c(=O)[nH]c2c1	2	-4	0	-3	27	1	nt	nt
CCCS(=O)(=O)NC(=O)C1(C)CCN(C(=O)c2ccc(OC)c(F)c2)C1 (stereo not given)	nt	2	1	1	nt	7	nt	nt
O=C(O)C(Cc1ccccc1)N=C(NS(=O)(=O)c1ccccc1)c1ccccc1 (stereo not given)	3	2	-2	3	3	-3	nt	nt
SMILES	GRK2 aptamer HTS	SUMO1 PPI mod	LMPTP block	DNMT1 inh	Scp1 inh	STEP block	GRK2 CP1	Aptamer quench SP	others
CCN(CC)S(=O)(=O)c1cccc(C(=O)OCC(=O)NCCN2C(=O)CSC2=O)c1	1	0	-3	6	-7	-156	nt	nt
Cc1c(C)c(C)c(C(=O)c2ccc(NC(=O)c3ccccc3C(=O)O)cc2)c(C)c1C	0	2	-1	-4	-19	-2	nt	nt
Cc1ccc(C(=O)CSc2nc3ccccc3c(=O)[nH]2)cc1C	61*	3	-1	-8	-5	-2	3	103
CN(C)CCCN1C(=O)c2cccc3c(Br)ccc(c23)C1=O	0	-20	7	41	-7	3	nt	nt
COc1ccc(Cc2nc3ccc(C(=O)NCc4cc(C)no4)cc3o2)cc1OC	0	0	0	0	-7	-2	nt	nt
COc1ccc(-c2noc(N3CCC(C(=O)Nc4ccc(OC)c(OC)c4)CC3)n2)cc1	83*	0	0	7	-7	-6	0	100
Cc1cc(OCC(=O)NCC2CCC(C(=O)O)CC2)c2c(C)c(Cc3ccccc3)c(=O)oc2c1 (stereo not given)	2	0	-1	-4	39	1	nt	nt
CC(C)NC(=O)CC1OC(=O)c2ccccc21 (stereo not given)	1	-3	-1	-1	-9	2	nt	nt
COc1ccc(OC)c2nc(-c3ccc4c(c3)OCO4)ccc12	42*	-32	0	2	-12	-1	nt	nt	GRK2 confirm 2=3;FAM quench CP2=101
C=CCNC(=S)N1CCN(c2cc3c(cc2F)c(=O)c(C(=O)O)cn3CC)CC1	0	7	19	-1	-18	1	nt	nt
N#C/C(=C\c1ccc(O)c(O)c1)C(=O)c1ccc(O)c(O)c1	54*	-32	17	15	1	2	2	102
CN(C)c1ccc(-n2cccc2)cc1	0	-2	0	-13	-7	0	nt	nt	GRK2 confirm 2=-7;FAM quench CP2=102
O=C(NC1CCCCC1)c1c2c(nc3ccccc13)CCC2	2	-5	1	25	17	-1	nt	nt	GRK2 confirm 2=-1;FAM quench CP2=100
O=C(CSc1oc(-c2cccs2)nc1S(=O)(=O)c1ccc(F)cc1)NCC1CCCO1 (stereo not given)	42*	-1	0	-5	10	6	2	102
